In ChEMBL document CHEMBL4513216, “Probing the Open Global Health Chemical Diversity Library for Multistage-Active Starting Points for Next-Generation Antimalarials” (ACS Infect Dis, 2020):

Test: Toxicity liver stage against HepG2, at 10uM
Type: cell-based
Parameters: test concentration 10 uM, cell line HepG2-A16-CD81EGFP
Conditions: human, HepG2-A16-CD81EGFP cells; read-out: INHIBITION
In short: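 Uninfected HepG2-A16-CD81EGFP cells, 3 × 10^3 per well, 1536-well, plated on prespotted compound at 10 μM final, parasite-free screening media added to match infected plates; puromycin 10 μM positive, DMSO 0.5% negative; run in parallel with 48 h PbLuc assay at 37 °C, 5% CO2; viability by CellTiter-Glo luminescence, normalized to controls.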

Row | SMILES | cytotoxicity at 10 µM
1 | O=C1CCCc2nccc(-c3ccccc3)c21 | 3.15%
2 | Cc1n[nH]c(=O)c2c(NC(=O)CN3CCOC(C)C3)oc(C)c12 (stereo unspecified) | -0.524%
3 | C[C@@H](NC(=O)c1cccnc1)c1onc(-c2ccccc2)c1C(=O)O | 10.1%
4 | COc1ccc2c(c1)nc1n2[C@@H](CNC(=O)c2ccccn2)COC1 | -3.03%
5 | Oc1ccc([C@H]2Oc3cc(O)cc(O)c3C[C@@H]2O)cc1 | 4.94%
6 | COc1ccc2c(ccn2CCC(=O)NCc2ccc(C(=O)O)cc2)c1 | 2.25%
7 | COC(=O)c1ccc(C2SCC(=O)Nc3c2cnn3C(C)(C)C)cc1 (stereo unspecified) | 2.06%
8 | O=C1CC(NS(=O)(=O)c2ccc3ccccc3c2)CN1 (stereo unspecified) | 3.94%
9 | N#Cc1ccc(OC2CCN(C(=O)c3ccccc3Cl)CC2)nc1 | 3.93%
10 | O=C(NCCn1nc(-n2cncn2)ccc1=O)c1ccc(F)cc1F | -8.78%
11 | CCN1C(=O)CCC12CCN(S(=O)(=O)c1ccc(C#N)cc1)CC2 | 1.82%
12 | Cc1noc(C2CCC3(CCN(C(=O)c4cc(C5CC5)on4)CC3)O2)n1 (stereo unspecified) | 3.1%
13 | O=C(NCc1ccco1)[C@@]12CCO[C@@H]1CCN(Cc1nccs1)C2 | 14.6%
14 | Cc1occc1C(=O)N1CCn2cnc(COCC3CC3)c2C1 | -6.4%
15 | CN(C(=O)Cn1nc(-c2ccccc2F)ccc1=O)C1CCS(=O)(=O)C1 (stereo unspecified) | 2.21%
16 | COc1cc(CCC(C)O)c(OC)c2c1OCO2 (stereo unspecified) | 6.79%
17 | CN(C)CC(=O)N1Cc2nc(C(=O)NCc3ccncc3)oc2C1 | -8.58%
18 | CCC1=N[C@@]2(CC[C@@H]3CN(S(=O)(=O)N(C)C)C[C@@H]32)C(=O)N1CC(C)C | 10.3%
19 | COc1ccc(N2CCN(C(=O)Cn3nc(C)c(Cl)c3C)CC2)cc1 | 1.58%
20 | Cc1nc(N2CCN(C(=O)c3ccco3)CC2)c2c(n1)c(C)nn2C | 12.1%
21 | CCc1noc(C2CCCCN2C(=O)c2ccc3c(c2)OCO3)n1 (stereo unspecified) | 1.75%
22 | Cc1nn(C)c2cnn(CC(=O)NCCc3ccccc3)c12 | 13.4%
23 | CN(C)c1nccc(C2CN(c3cnccn3)CCO2)n1 (stereo unspecified) | 7.95%

Row | SMILES | cytotoxicity at 10 µM
24 | Cc1nccc(CN2Cc3nccn3CC2c2ccccc2)n1 (stereo unspecified) | 3.1%
25 | CN(C)c1nccnc1C1CCCN(c2cnccn2)C1 (stereo unspecified) | -4.92%
26 | CN1CCOC(C)(C(=O)Nc2nc(C(C)(C)C)cs2)C1 (stereo unspecified) | 6.52%
27 | CC(C)N1CC[C@@](C)(O)[C@H](n2ccc(=O)[nH]c2=O)C1 | 6.61%
28 | COc1ccc(-c2cnc(N(C)C)nc2C2CN(C(C)=O)CCO2)cc1 (stereo unspecified) | -31.9%
29 | COc1cccc(CN2CCC(c3nn(CCN)c4nccnc34)C2)c1 (stereo unspecified) | -24.7%
30 | CN(C)C(=O)CN1CCCC1c1nccnc1Nc1ccccn1 (stereo unspecified) | -15%
31 | COC(=O)Nc1cccc(C(=O)N(C)Cc2cccc(O)c2)c1 | -5.88%
32 | CCN(CC)CCCNC(=O)Nc1c(C)cccc1C(C)C | -0.847%
33 | CC1(C)CCN1C(=O)c1cc(F)cc2[nH]cnc12 | -7.09%
34 | COc1cccc(-c2n[nH]cc2CNC2CCCN(C)C2)c1 (stereo unspecified) | -8.86%
35 | Cc1ccc(CN(CC(=O)NCC2CCOC2)c2ccc(F)cc2)o1 (stereo unspecified) | 9.83%
36 | Cc1cc(CN(CC(N)=O)CC(C)C)no1 | 3.72%
37 | Cc1nc(-c2nnc[nH]2)sc1C(=O)N1CCCC(C(F)(F)F)C1 (stereo unspecified) | 7.59%
38 | CN(C)c1cc(C(=O)Nc2ccccc2C(=O)NC(C)(C)C)ccn1 | 2.46%
39 | NC(=O)CCn1ccc(NC(=O)c2ccc(Br)o2)n1 | -1.39%
40 | C1CCC(CNC2CCCN(Cc3noc(C4CC4)n3)C2)C1 (stereo unspecified) | -2.34%
41 | CN1CCCN(C(=O)NCc2ccccc2Cn2cncn2)CC1 | 3.58%
42 | O=C(C1CC1)N1CCCC1c1nnc2n1CCCCC2 (stereo unspecified) | -0.614%
43 | CCc1nc(CN(C)Cc2nnc(-c3cccs3)o2)cs1 | 6.37%
44 | Cc1nsc(NC2CCN(c3ccccc3OC(F)F)C2=O)n1 (stereo unspecified) | 2.14%
45 | Cc1cccn2cc(CN3CCCC(O)C3)nc12 (stereo unspecified) | 2.25%
46 | CCc1ncc(C(=O)NC(C)(C)CC)s1 | -0.343%

Row | SMILES | cytotoxicity at 10 µM
47 | CC(C)CN1C(=O)C2(CCCC2)NC1c1cccnc1 (stereo unspecified) | 3.71%
48 | COC(=O)CN(C(=O)c1cc(C(C)C)no1)c1cccc(F)c1 | 11.3%
49 | Cc1cc(C)cc(OCCN(C)Cc2ccc(S(=O)(=O)N(C)C)o2)c1 | 8.2%
50 | Cc1ccc2nc(CNc3ccccc3C(=O)NC3CC3)cn2c1 | 3.16%
51 | CS(=O)(=O)Cc1nc(CN2CCOc3ccccc3C2)cs1 | 5.81%
52 | Cc1cnccc1NC(=O)CCc1ccsc1 | -3.51%
53 | COc1cc(C(=O)N(CCC#N)Cc2ccccn2)cc(OC)c1C | -15.1%
54 | COCCCN(CCOC)C(=O)Nc1ccc(C)cc1C | 4.16%
55 | CCn1ccnc1CN1CCN(CCC(=O)NC(C)(C)C)CC1C (stereo unspecified) | -15.8%
56 | Cn1cccc1C(=O)NC[C@H]1C[C@@H]2CN(C(=O)c3ccco3)C[C@@H]2O1 | -105%
57 | CC(=O)N1CCCC2(CCN(c3nncs3)C2)C1 (stereo unspecified) | -103%
58 | CC(=O)N1CC2(CCNCC2)c2cc(C)ccc21 | -73.2%
59 | CN1CCN(CC2CC2)C(=O)c2cnc(N3CCCCC3)nc21 | 4.84%
60 | Cc1cc(C)n(Cc2cc(C(=O)N3CCCCC3c3nccs3)n[nH]2)n1 (stereo unspecified) | 13.8%
61 | O=C1CSc2ccccc2N1Cc1noc(C2CCCO2)n1 (stereo unspecified) | 8.35%
62 | O=C(NCCc1c[nH]cn1)c1ccc(S(=O)(=O)NC2CCCC2)cc1 | -7.2%
63 | CN(Cc1nccs1)c1nccc(N2CCN[C@H]3CS(=O)(=O)C[C@H]32)n1 | -5%
64 | CSc1nccc(N2CCC(=O)N(CC3CC3)C(C(C)C)C2)n1 (stereo unspecified) | -2.02%
65 | Cc1cc(C)n(CCCN(CCN2CCOCC2)Cc2ccco2)n1 | 8.97%
66 | NCC1CN(c2nc(-c3cccnc3)nc3c2CCNCC3)CCO1 (stereo unspecified) | -17.6%
67 | CCCOC1CCCN(c2nc(CC)nc3c2cnn3C)C1 (stereo unspecified) | -3.29%
68 | c1cncc(C(Cn2cnnc2)N2CCOCC2)c1 (stereo unspecified) | -5.11%
69 | CSc1ccc(-c2nc(CN3CCNCC3C)c(C)o2)cc1 (stereo unspecified) | -5.58%

Row | SMILES | cytotoxicity at 10 µM
70 | CC(C)Oc1cccc2c1c(NC(=O)CN(C)C)nn2CC(F)(F)F | -9.69%
71 | Nc1nc(CC(=O)N2CCCC(CCc3cccc(F)c3)C2)cc(=O)[nH]1 (stereo unspecified) | -6.12%
72 | Cc1nonc1OCCNC(=O)COc1ccc(Cl)cc1Cl | 3.95%
73 | O=C(c1cc[nH]n1)N1CCC(c2nccn2Cc2ccncc2)CC1 | 0.216%
74 | CCN(Cc1ccc(O)c(C(=O)O)c1)CC1CCOCC1 | -5.24%
75 | Cn1ncc(NC(=O)Cn2ccc(-c3cccc(F)c3)n2)n1 | 1.73%
76 | COCC(=O)N1CCC(C(=O)Nc2ccc(S(N)(=O)=O)cc2)CC1 | -1.47%
77 | CC(C)c1ccnc(N[C@H]2COC[C@@H]2N2CCCC2)n1 | -4.48%
78 | CN1CC(c2ccccc2)CC12CCN(C(=O)c1ccncc1)CC2 (stereo unspecified) | -7.96%
79 | CCCn1cc(C(=O)N(C)Cc2nc(-c3ccccn3)no2)c(C)n1 | 0.334%
80 | CC(C)(N)CN1CCC(c2nnc(CN3CCCC3)n2C2CC2)CC1 | 19.2%
81 | Cc1nc(CN2CCN(c3ccc4nncn4n3)C(C)C2)oc1C (stereo unspecified) | -2.91%
82 | Cc1cc(C(=O)N2CCCC2)ccc1NCC(=O)N1CCOCC1 | -5%
83 | CC(C)OCCCNC(=O)CS(=O)(=O)Cc1ccc(C(C)C)cc1 | 0.239%
84 | O=C(CCNC(=O)C1CCCC1)NCc1ccccc1Cn1ccnc1 | -2.74%
85 | Cn1ccnc1CN1CCN(CCOc2ccccc2F)CC1 | -10.9%
86 | O=C(NCCNc1ccccn1)Nc1cc(C(F)(F)F)c[nH]c1=O | -16.5%
87 | O=C(NCCC1=CCCCC1)Nc1cc(C(F)(F)F)c[nH]c1=O | -8.39%
88 | O=C(Nc1cccc(F)c1)C1CCCN1c1nccs1 (stereo unspecified) | -4.72%
89 | COc1cccc(CNCC2CCN(CC(C)O)CC2)c1OC (stereo unspecified) | -0.191%
90 | CSCC(=O)N1CCCN(Cc2cscn2)CC1 | -5.28%
91 | CCc1n[nH]c(C2CN(C(=O)CCc3cscn3)CCO2)n1 (stereo unspecified) | -8.42%
92 | Cc1nnc(N2CCOC(C)C2)c(C#N)c1C (stereo unspecified) | -11.7%

Row | SMILES | cytotoxicity at 10 µM
93 | CC(C)c1cc(NC(=O)CN2CCn3c(nnc3C3CC3)C2)on1 | -14.1%
94 | Cc1nc(C)n(CC2CCCN(CC(=O)N3CCCC3)C2)n1 (stereo unspecified) | -8.31%
95 | CC(Cc1cccs1)C(=O)NCc1cccc(N2CCCC2=O)c1 (stereo unspecified) | 2.4%
96 | CC1CN(C(=O)NCCCn2cncn2)CCO1 (stereo unspecified) | -6.82%
97 | Cn1ccnc1C1(O)CCN(C(=O)Cc2ccccc2)CC1 | 5.09%
98 | CCCc1nnsc1C(=O)N1CCN(CC(O)c2ccco2)CC1 (stereo unspecified) | -7.86%
99 | Cc1cc(C)nc(N2CCN(Cc3nccn3C)CC2)n1 | -20.9%
100 | Fc1cccnc1O[C@@H]1CC[C@H]2[C@H]1OCCN2Cc1nccs1 | 4.93%
101 | O=C(c1cnccn1)N1CCO[C@H]2[C@H](OCc3cccnc3)CC[C@@H]21 | -9.45%
102 | Cc1cccc(CN2CC3(CCN(S(=O)(=O)C4CC4)CC3)OCC2=O)n1 | -3.27%
103 | CCc1nc2ccccc2c(=O)n1CC1(O)CCN(C(=O)COC)CC1 | -2.76%
104 | C1CC(CO[C@@H]2CC[C@H]3[C@H]2OCCN3CC2CCOCC2)CCO1 | 13.7%
105 | Cc1ccc2c(n1)N(C)CCN(C(=O)C1CC1)C2 | -2.15%
106 | COc1ccc(CN2CCOC3(CCCN(C(C)=O)C3)C2)cc1 (stereo unspecified) | 3.88%
107 | O=C1[C@H]2CN(Cc3ccoc3)C[C@H]2CN1Cc1cccnc1 | -76.5%
108 | O=C(CN1CCCC1=O)N1CCC(O)(Cn2ccc3ccncc32)CC1 | -5.55%
109 | CO[C@H]1CCN(Cc2cnn(C)c2)[C@@H]2CN(Cc3ccncc3)C[C@H]12 | 2.29%
110 | Cc1ncc(CN2C[C@H]3CC(OCc4ccccc4)C[C@H]3C2)cn1 (stereo partly specified) | -24.3%
111 | CCOC(=O)Cn1c(=O)[nH]c2cn(-c3ccccc3)c(=O)n21 | 0.379%
